Several values for one entry are separate records, joined by “and”; a condition that tells them apart may be missing. Identical values can stand only once.
How the values were obtained:
Assay type in all cases: functional, organism-based
Mus musculus [1] = assay: Tested for the concentration of dopamine in striatum of mouse brain one week after four daily injections at 40 mg/kg dose; design: dose 40 mg/kg
In short: (§1)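 Male CRL/CFW mice received subcutaneous injections daily for 4 days. Animals were killed 7 days after the last dose. Brains were removed rapidly, and striata were dissected, frozen on dry ice and stored at -15 °C until analysis of dopamine, DOPAC and HVA. Values are means ± standard errors for 6 mice/group.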

Mus musculus [2] = assay: Tested for the concentration of dopamine in striatum of mouse brain one week after four daily injections at 80 mg/kg of the compound; design: dose 80 mg/kg; in short: as §1
Mus musculus [3] = assay: Tested for the concentration of DOPAC (dihydroxyphenyl-acetic acid) in striatum of mouse brain one week after four daily injections at dose of 80 mg/kg; design: dose 80 mg/kg; in short: as §1
Mus musculus [4] = assay: Tested for the concentration of dopamine in striatum of mouse brain one week after four daily injections at 80 mg/kg dose; design: dose 80 mg/kg; in short: as §1
Mus musculus [5] = assay: Tested for the concentration of DOPAC (dihydroxyphenyl-acetic acid) in striatum of mouse brain one week after four daily injections at dose of 40 mg/kg; design: dose 40 mg/kg; in short: as §1
Mus musculus [6] = assay: Tested for the concentration of HVA in striatum of mouse brain one week after four daily injections at dose of 80 mg/kg; design: dose 80 mg/kg; in short: as §1
Mus musculus [7] = assay: Tested for the concentration of DOPAC (dihydroxyphenyl-acetic acid) in striatum of mouse brain one week after four daily injections at a dosage of 80 mg/kg; design: dose 80 mg/kg; in short: as §1
Mus musculus [8] = assay: Tested for the concentration of HVA in striatum of mouse brain one week after four daily injections at doses of 20 mg/kg; design: dose 20 mg/kg; in short: as §1
Mus musculus [9] = assay: Tested for the concentration of dopamine in striatum of mouse brain one week after four daily injections at 20 mg/kg dose; design: dose 20 mg/kg; in short: as §1
Mus musculus [10] = assay: Tested for the concentration of DOPAC (dihydroxyphenyl-acetic acid) in striatum of mouse brain one week after four daily injections at dose of 20 mg/kg; design: dose 20 mg/kg; in short: as §1
Mus musculus [11] = assay: Tested for the concentration of HVA in striatum of mouse brain one week after four daily injections at a dosage of 80 mg/kg; design: dose 80 mg/kg; in short: as §1
Mus musculus [12] = assay: Tested for the concentration of HVA in striatum of mouse brain one week after four daily injections at dose of 40 mg/kg; design: dose 40 mg/kg; in short: as §1
Mus musculus [13] = assay: Tested for the concentration of HVA in striatum of mouse brain one week after four daily injections at dose of 20 mg/kg; design: dose 20 mg/kg; in short: as §1

## COc1cccc(C2=CCN(C)CC2)c1
Mus musculus [1]
  Concentration: 38.1 nM/g
Mus musculus [2]
  Concentration: 7.9 nM/g
Mus musculus [3]
  Concentration: 1.38 nM/g
Mus musculus [4]
  Concentration: 15.9 nM/g
Mus musculus [5]
  Concentration: 2.93 nM/g
Mus musculus [6]
  Concentration: 2.97 nM/g
Mus musculus [7]
  Concentration: 0.9 nM/g
Mus musculus [8]
  Concentration: 8.07 nM/g
Mus musculus [9]
  Concentration: 84.8 nM/g
Mus musculus [10]
  Concentration: 5.09 nM/g
Mus musculus [11]
  Concentration: 2.41 nM/g
Mus musculus [12]
  Concentration: 5.66 nM/g

## CCN1CC=C(c2cccc(OC)c2)CC1
Mus musculus [13]
  Concentration: 6.38 nM/g
Mus musculus [8]
  Concentration: 5.46 nM/g
Mus musculus [9]
  Concentration: 62.7 nM/g and 82.1 nM/g
Mus musculus [10]
  Concentration: 4.6 nM/g and 5.55 nM/g

Source: ChEMBL document CHEMBL1123348, “Characterization of the neurotoxic potential of m-methoxy-MPTP and the use of its N-ethyl analogue as a means of avoiding exposure to a possible Parkinsonism-causing agent” (J Med Chem, 1986)
